Type in all cases: functional
Assay [1] relates to Enterococcus faecium. The assay is described as follows: Antibacterial activity against Enterococcus faecium assessed as resistant isolates by CLSI broth microdilution method. (Dilution methods test growth across graded concentrations, often in twofold steps.)
Assay [2] has as its system Enterococcus faecalis. The experiment in a line: Antibacterial activity against Enterococcus faecalis assessed as resistant isolates by CLSI broth microdilution method.
The test system of assay [3] is Enterococcus faecium. The experiment in a line: Antibacterial activity against Enterococcus faecium assessed as susceptible isolates by CLSI broth microdilution method.
The test system of assay [4] is Enterococcus faecalis. The assay is described as follows: Antibacterial activity against Enterococcus faecalis assessed as susceptible isolates by CLSI broth microdilution method.
Assay [5] has as its system Streptococcus sp. 'group B'. The experiment in a line: Antibacterial activity against Beta-hemolytic Streptococcus group B assessed as resistant isolates by CLSI broth microdilution method. In a few lines: (§1)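 Recent clinical isolates from skin/soft tissue, bloodstream and respiratory specimens. Tested by broth microdilution per CLSI M7-A7 and M100-S18, with the appropriate quality controls. The thymidine content of the test medium was assessed to rule out artifactual inhibition.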

In assay [6] the test system is Streptococcus sp. 'group B'. The assay is described as follows: Antibacterial activity against Beta-hemolytic Streptococcus group B assessed as susceptible isolates by CLSI broth microdilution method. The method in brief:
(§2)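 Clinical isolates from skin/soft tissue, bloodstream and respiratory specimens were tested by broth microdilution per CLSI M7-A7 and M100-S18, with quality controls. Values are the number of isolates inhibited at each concentration, or MIC / percent susceptible. Highest concentration tested was 8 µg/ml for iclaprim and trimethoprim-sulfamethoxazole, and 64 µg/ml for trimethoprim.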

The subject of assay [7] is Streptococcus sp. 'group A'. The experiment in a line: Antibacterial activity against Beta-hemolytic Streptococcus group A assessed as resistant isolates by CLSI broth microdilution method. In a few lines: as §1
The test system of assay [8] is Staphylococcus aureus. The assay is described as follows: Antibacterial activity against Methicillin-sensitive Staphylococcus aureus assessed as susceptible isolates by CLSI broth microdilution method.
Assay [9] deals with Staphylococcus aureus. The experiment in a line: Antibacterial activity against Methicillin-resistant Staphylococcus aureus assessed as resistant isolates by CLSI broth microdilution method.
The test system of assay [10] is Staphylococcus aureus. The experiment in a line: Antibacterial activity against Methicillin-resistant Staphylococcus aureus assessed as susceptible isolates by CLSI broth microdilution method.
The test system of assay [11] is Staphylococcus aureus. The experiment in a line: Antibacterial activity against Methicillin-sensitive Staphylococcus aureus assessed as resistant isolates by CLSI broth microdilution method.
In assay [12] the test system is Staphylococcus aureus. The assay is described as follows: Antibacterial activity against Methicillin-sensitive Staphylococcus aureus by CLSI broth microdilution method.
Assay [13] has as its system Staphylococcus aureus. The assay is described as follows: Antibacterial activity against Methicillin-resistant Staphylococcus aureus by CLSI broth microdilution method.
Assay [14] relates to Streptococcus sp. 'group A'. The experiment in a line: Antibacterial activity against Beta-hemolytic Streptococcus group A by CLSI broth microdilution method. In a few lines: as §2
In assay [15] the test system is Streptococcus sp. 'group B'. The experiment in a line: Antibacterial activity against Beta-hemolytic Streptococcus group B by CLSI broth microdilution method. The method in brief: as §2
In assay [16] the test system is Enterococcus faecalis. The experiment in a line: Antibacterial activity against Enterococcus faecalis by CLSI broth microdilution method.
Assay [17] deals with Enterococcus faecium. The assay is described as follows: Antibacterial activity against Enterococcus faecium by CLSI broth microdilution method.
Assay [18] concerns Streptococcus sp. 'group A'. The experiment in a line: Antibacterial activity against Beta-hemolytic Streptococcus group A assessed as susceptible isolates by CLSI broth microdilution method. In a few lines: as §2

The results in this text go back to ChEMBL document CHEMBL1649441, “Potency and bactericidal activity of iclaprim against recent clinical gram-positive isolates” (2009).

Converted amounts (≈) assume the structure as drawn. A value given as a limit tells only on which side of the number the result lay.

For the molecule `C[C@H]1COc2c(N3CCN(C)CC3)c(F)cc3c(=O)c(C(=O)O)cn1c23.C[C@H]1COc2c(N3CCN(C)CC3)c(F)cc3c(=O)c(C(=O)O)cn1c23.O` [LEVOFLOXACIN], the Activity is 82.2% in assay [1]; 34.2% in assay [2]; 14.2% in assay [3]; 65.2% in [4]; 0.5% in assay [5]; 99.5% in assay [6]. Besides, the Activity in assay [7] was found to be 0%; in assay [8] it was 94.2%; in assay [9] it was 82.4%; in [10] it was 16.8%; in assay [11] it was 5.6%. Further, the MIC50 was 0.25 µg/mL in [12]; > 4 µg/mL in assay [13]; 0.5 µg/mL in assay [14]; 0.5 µg/mL in assay [15]; 1 µg/mL in [16]; > 4 µg/mL in assay [17]. Besides, the MIC90 in assay [12] is 0.5 µg/mL; in [13], > 4 µg/mL; in assay [14], 1 µg/mL; in [15], 1 µg/mL; in assay [16], > 4 µg/mL; in [17], > 4 µg/mL.
On to `CN[C@H](CC(C)C)C(=O)N[C@H]1C(=O)N[C@@H](CC(N)=O)C(=O)N[C@H]2C(=O)N[C@H]3C(=O)N[C@H](C(=O)N[C@H](C(=O)O)c4cc(O)cc(O)c4-c4cc3ccc4O)[C@H](O)c3ccc(c(Cl)c3)Oc3cc2cc(c3O[C@@H]2O[C@H](CO)[C@@H](O)[C@H](O)[C@H]2O[C@H]2C[C@](C)(N)[C@H](O)[C@H](C)O2)Oc2ccc(cc2Cl)[C@H]1O` [VANCOMYCIN], for which the Activity in [1] stood at 43.2%; in assay [2], 1.9%; in assay [3], 55.8%; in assay [4], 97.7%; in [6] it was 100%; in [18], 100%. The Activity is reported as 100% in [8], 0% in assay [9], 100% in assay [10] and 0% in assay [11]. Besides, the MIC50 in assay [12] is 1 µg/mL (≈ 0.69 µM); in [13], 1 µg/mL (≈ 0.69 µM); in [14], ≤ 0.5 µg/mL; in [15], ≤ 0.5 µg/mL; in [16], 1 µg/mL (≈ 0.69 µM); in assay [17], 1 µg/mL (≈ 0.69 µM). The MIC90 in assay [12] was 1 µg/mL (≈ 0.69 µM); in assay [13], 1 µg/mL (≈ 0.69 µM); in assay [14], ≤ 0.5 µg/mL; in assay [15], ≤ 0.5 µg/mL; in [16], 2 µg/mL (≈ 1.38 µM); in assay [17], > 16 µg/mL. Further, the MIC in [14] and in assay [15] was ≤ 0.5 µg/mL each time.
Turning to `CC1(C)S[C@@H]2[C@H](NC(=O)Cc3ccccc3)C(=O)N2[C@H]1C(=O)O` [PENICILLIN G], the Activity in assay [6] amounted to 100%. Also, in assay [18], the Activity is reported as 100%. For the same molecule, in assay [14], the MIC was ≤ 0.06 µg/mL, the MIC50 is ≤ 0.06 µg/mL and the MIC90 is ≤ 0.06 µg/mL. For the same molecule, in assay [15], the MIC was ≤ 0.06 µg/mL, the MIC50 was ≤ 0.06 µg/mL and the MIC90 was ≤ 0.06 µg/mL.
With `CC(=O)NC[C@H]1CN(c2ccc(N3CCOCC3)c(F)c2)C(=O)O1` [LINEZOLID], the Activity stood at 0.7% in assay [1]; 0% in [2]; 99.3% in [3]; 100% in [4]; 100% in [6]; 100% in [18]. In addition, the Activity in assay [8] is 100%. Besides, the MIC50 in [12] amounted to 2 µg/mL (≈ 5.93 µM); in assay [13] it was 2 µg/mL (≈ 5.93 µM); in [14], 1 µg/mL (≈ 2.96 µM); in assay [15], 1 µg/mL (≈ 2.96 µM); in [16], 1 µg/mL (≈ 2.96 µM); in [17] it was 1 µg/mL (≈ 2.96 µM). Moreover, the MIC90 in assay [12] came out at 2 µg/mL (≈ 5.93 µM); in assay [13] it was 2 µg/mL (≈ 5.93 µM); in [14] it was 1 µg/mL (≈ 2.96 µM); in assay [15], 1 µg/mL (≈ 2.96 µM); in [16], 2 µg/mL (≈ 5.93 µM); in [17], 2 µg/mL (≈ 5.93 µM).
For `CC[C@H]1OC(=O)[C@H](C)[C@@H](O[C@H]2C[C@@](C)(OC)[C@@H](O)[C@H](C)O2)[C@H](C)[C@@H](O[C@@H]2O[C@H](C)C[C@H](N(C)C)[C@H]2O)[C@](C)(O)C[C@@H](C)C(=O)[C@H](C)[C@@H](O)[C@]1(C)O` [ERYTHROMYCIN], the Activity came to 84.5% in assay [1]; 52.9% in assay [2]; 3% in assay [3]; 13.5% in assay [4]; 26% in assay [5]; 73% in assay [6]. For the same molecule, the Activity is recorded as 16.1% in assay [7]; 77.9% in assay [8]; 84.3% in [9]; 14.6% in assay [10]; 21.1% in [11]. Moreover, the MIC50 in [12] was 0.25 µg/mL (≈ 0.341 µM); in assay [13], > 4 µg/mL; in [14], ≤ 0.12 µg/mL; in assay [15] it was ≤ 0.12 µg/mL; in [16], > 4 µg/mL; in [17], > 4 µg/mL. Besides, the MIC90 in [12], in assay [14], in [15], in assay [16] and in [17] was > 4 µg/mL throughout. The MIC in assay [14] is ≤ 0.12 µg/mL.
Turning to `CC1(C)S[C@@H]2[C@H](NC(=O)[C@H](N)c3ccccc3)C(=O)N2[C@H]1C(=O)O` [AMPICILLIN], the Activity is given as 88.1% in assay [1], 0% in assay [2], 11.9% in assay [3] and 100% in assay [4]. In addition, the MIC in [16] was ≤ 4 µg/mL. In addition, the MIC50 is ≤ 4 µg/mL in assay [16] and > 16 µg/mL in assay [17]. Besides, the MIC90 in [16] is ≤ 4 µg/mL; in assay [17] it was > 16 µg/mL.
Take `CN(C)[C@@H]1C(O)=C(C(N)=O)C(=O)[C@@]2(O)C(O)=C3C(=O)c4c(O)cccc4[C@@](C)(O)[C@H]3C[C@@H]12` [TETRACYCLINE]: the Activity in [1] turned out to be 32%; in assay [2], 71.3%; in [3], 67.3%; in assay [4] it was 28.4%; in assay [5], 77.9%; in assay [6], 21.6%. The Activity in [7] is reported as 9.6%; in assay [18] it was 90.2%; in assay [8], 95.8%; in assay [9] it was 12.8%; in assay [10] it was 86.5%; in assay [11] it was 4%. For the same molecule, the MIC50 is ≤ 0.5 µg/mL in [12]; ≤ 0.5 µg/mL in [14]; > 16 µg/mL in [15]; > 16 µg/mL in assay [16]; ≤ 0.5 µg/mL in assay [17]. Moreover, the MIC90 in assay [12] is ≤ 0.5 µg/mL; in assay [13], > 16 µg/mL; in assay [14], ≤ 0.5 µg/mL; in [15] it was > 16 µg/mL; in assay [16], > 16 µg/mL; in [17], > 16 µg/mL. In addition, the MIC in assay [14] and in [17] was ≤ 0.5 µg/mL in each case.
As to `CCC[C@@H]1C[C@@H](C(=O)N[C@@H]([C@H]2O[C@H](SC)[C@H](O)[C@@H](O)[C@H]2O)[C@H](C)Cl)N(C)C1` [CLINDAMYCIN], the Activity in [5] is 10.3%; in assay [6], 88.7%; in assay [7], 3.3%; in assay [18], 96.4%; in assay [8] it was 96.4%; in assay [9], 47%. Moreover, the Activity stood at 52.7% in assay [10] and 3.4% in assay [11]. Moreover, the MIC50 was ≤ 0.12 µg/mL in assay [12]; ≤ 0.12 µg/mL in assay [14]; ≤ 0.12 µg/mL in [15]; > 4 µg/mL in [16]; > 4 µg/mL in assay [17]. The MIC90 was ≤ 0.12 µg/mL in assay [12]; > 4 µg/mL in [13]; ≤ 0.12 µg/mL in assay [14]; > 4 µg/mL in assay [15]; > 4 µg/mL in [16]; > 4 µg/mL in [17]. For the same molecule, the minimal inhibitory concentration (MIC) in [14] and in [15] was ≤ 0.12 µg/mL throughout.

The MIC50 is an inhibitory concentration at the 50% level, which refers to growth in some studies and to a panel of isolates in others. A lower MIC50 goes with higher susceptibility. By MIC90 is commonly meant the lowest concentration that inhibits either 90% of growth or 90% of the strains tested, depending on the study. High values mean lower susceptibility, low ones higher susceptibility. For orientation: MIC means the lowest concentration found to suppress growth. Read a high MIC as a less susceptible organism.
